Experimental findings from ChEMBL document CHEMBL1121887, “A new nontricyclic antidepressant agent. Synthesis and activity of N-[trans-2-(dimethylamino)cyclopentyl]-N-(3,4-dichlorophenyl)propanamide and related compounds” (1981) are described below.

Format in all cases: functional
Holding throughout (settings): Mus musculus; read-out: ED50

The species entered for experiment [1] is Mus musculus. Description: Antidepressant activity using yohimbine potentiation test in mice.
The species entered for experiment [2] is Mus musculus. Kind of experiment: Antidepressant activity using oxotremorine antagonism test in mice.
The species entered for experiment [3] is Mus musculus. Description: Antidepressant activity using apomorphine potentiation test in mice. The method in brief:
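Male CF-1 mice in groups of four got test compound i.p. (50 and 25 mg/kg) in 0.25% aqueous methylcellulose. 1 h later they got apomorphine 10 mg/kg s.c. and were watched 30 min for stereotyped gnawing and licking, each positive. If ≥3 were positive, the test was repeated at 0.3 log lower doses until ≤1 responded. ED50 and 95% CI by Spearman–Karber.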

Structures are written as SMILES.

Regarding `C=CC(=O)N(c1ccc(Cl)c(Cl)c1)C1CCCC1N(C)C` (stereo not given), the ED50 (as a rule, the dose that gives a 50% effect, or the effect in half of the subjects) in the experiment listed under Mus musculus [1] worked out at 2 mg/kg; in the experiment listed under Mus musculus [2] it was 5 mg/kg; in the experiment listed under Mus musculus [3], 5 mg/kg.

For the compound `CN(C)C1CCCC1N(C(=O)C1CCC1)c1ccc(Cl)c(Cl)c1` (stereo not given), the ED50 in the experiment listed under Mus musculus [1] is 0.8 mg/kg; in the experiment listed under Mus musculus [2], 0.6 mg/kg; in the experiment filed under Mus musculus [3], more than 50 mg/kg.

Take `CCC(=O)N(c1ccc(Cl)c(Cl)c1)C1CCCCCC1N(C)C` (stereo not given): the ED50 in the experiment listed under Mus musculus [1] came to 2 mg/kg; in the experiment filed under Mus musculus [2] it was 6 mg/kg; in the experiment filed under Mus musculus [3], 20 mg/kg.

For the compound `CC(C)C(=O)N(c1ccc(Cl)c(Cl)c1)C1CCCC1N(C)C` (stereo not given), the ED50 in the experiment filed under Mus musculus [1] was 2 mg/kg; in the experiment listed under Mus musculus [2], 4 mg/kg; in the experiment filed under Mus musculus [3] it was 5 mg/kg.

On to `CCC(=O)N(c1ccc(Cl)c(Cl)c1)C1CCCCCCC1N(C)C` (stereo not given), for which the results for the ED50 in the experiment filed under Mus musculus [1], in the experiment listed under Mus musculus [2] and in the experiment listed under Mus musculus [3] were 20 mg/kg, 10 mg/kg and 6 mg/kg, respectively.

As for `CCC(=O)N(c1ccc(C#N)cc1)C1CCCC1N(C)C` (stereo not given), the ED50 was 10 mg/kg in the experiment filed under Mus musculus [1], 40 mg/kg in the experiment listed under Mus musculus [2] and more than 50 mg/kg in the experiment filed under Mus musculus [3].

On to `CCC(=O)N(c1ccc([N+](=O)[O-])cc1)C1CCCC1N(C)C` (stereo not given), for which the values for the ED50 in the experiment listed under Mus musculus [1], in the experiment listed under Mus musculus [2] and in the experiment filed under Mus musculus [3] were 20 mg/kg, 6 mg/kg and 20 mg/kg, respectively.

With `CN(C)C1CCCC1N(C(=O)C1CCCCC1)c1ccc(Cl)c(Cl)c1` (stereo not given), the ED50 in the experiment listed under Mus musculus [1] is 1 mg/kg; in the experiment listed under Mus musculus [2], 2 mg/kg; in the experiment filed under Mus musculus [3], more than 50 mg/kg.

On to `CCC(=O)N(c1ccc(Cl)c(Cl)c1)C1CCCCC1N(C)C` (stereo not given), for which the 50% effective dose (ED50) is 30 mg/kg in the experiment filed under Mus musculus [1], 20 mg/kg in the experiment filed under Mus musculus [2] and 20 mg/kg in the experiment filed under Mus musculus [3].

For the compound `CCNC1CCCC1N(C(=O)CC)c1ccc(Cl)c(Cl)c1` (stereo not given), the ED50 is 0.2 mg/kg in the experiment filed under Mus musculus [1] and 2 mg/kg in the experiment filed under Mus musculus [2].

`CCC(=O)N(c1ccc(F)cc1)C1CCCC1N(C)C` (stereo not given): the ED50 is 5 mg/kg in the experiment filed under Mus musculus [1], 0.08 mg/kg in the experiment filed under Mus musculus [2] and more than 50 mg/kg in the experiment filed under Mus musculus [3].

For the compound `CCC(=O)N(c1ccc(C(C)=O)cc1)C1CCCC1N(C)C` (stereo not given), the ED50 in the experiment filed under Mus musculus [1] was more than 50 mg/kg; in the experiment filed under Mus musculus [2], 40 mg/kg; in the experiment listed under Mus musculus [3], more than 50 mg/kg.

For `CCC(=O)N(c1cccc(OC)c1)C1CCCC1N(C)C` (stereo not given), the ED50 in the experiment listed under Mus musculus [1] is 0.8 mg/kg; in the experiment listed under Mus musculus [2], 4 mg/kg; in the experiment filed under Mus musculus [3], 4 mg/kg.

In the case of `CCC(=O)N(c1cccc(C(F)(F)F)c1)C1CCCC1N(C)C` (stereo not given), the results for the ED50 in the experiment filed under Mus musculus [1], in the experiment listed under Mus musculus [2] and in the experiment listed under Mus musculus [3] were 0.3 mg/kg, 0.2 mg/kg and 0.9 mg/kg, respectively.

Turning to `CN(C)C1CCCC1N(C(=O)C1CC1)c1ccc(Cl)c(Cl)c1` (stereo not given), the ED50 in the experiment filed under Mus musculus [1] came to 0.2 mg/kg; in the experiment filed under Mus musculus [2], 0.3 mg/kg; in the experiment filed under Mus musculus [3] it was 0.4 mg/kg.

With `CCC(=O)N(c1cccc(Cl)c1)C1CCCC1N(C)C` (stereo not given), the ED50 worked out at 0.4 mg/kg in the experiment listed under Mus musculus [1], 0.2 mg/kg in the experiment filed under Mus musculus [2] and 20 mg/kg in the experiment listed under Mus musculus [3].

Turning to `CCC(=O)N(c1ccc(Cl)c(Cl)c1)C1CCCC1N(C)CCc1ccccc1` (stereo not given), the ED50 in the experiment filed under Mus musculus [1] was 0.1 mg/kg; in the experiment filed under Mus musculus [2], 0.4 mg/kg; in the experiment listed under Mus musculus [3], 5 mg/kg.

As for `CN(C)C1CCCC1N(C(=O)c1ccco1)c1ccc(Cl)c(Cl)c1` (stereo not given), the ED50 in the experiment filed under Mus musculus [1] was 9 mg/kg; in the experiment filed under Mus musculus [2], more than 50 mg/kg; in the experiment filed under Mus musculus [3], more than 50 mg/kg.

For the compound `CCC(=O)N(c1ccc(C(F)(F)F)cc1)C1CCCC1N(C)C` (stereo not given), the ED50 in the experiment filed under Mus musculus [1] was found to be 10 mg/kg; in the experiment filed under Mus musculus [2], 25 mg/kg; in the experiment listed under Mus musculus [3] it was 10 mg/kg.

For `CCC(=O)N(c1ccc(Br)c(Br)c1)C1CCCC1N(C)C` (stereo not given), the ED50 turned out to be 0.1 mg/kg in the experiment filed under Mus musculus [1], 0.2 mg/kg in the experiment listed under Mus musculus [2] and 0.5 mg/kg in the experiment listed under Mus musculus [3].

With `CCCN(CCC)C1CCCC1N(C(=O)CC)c1ccc(Cl)c(Cl)c1` (stereo not given), the ED50 in the experiment listed under Mus musculus [1] was 2 mg/kg; in the experiment listed under Mus musculus [2], 0.1 mg/kg; in the experiment filed under Mus musculus [3] it was more than 50 mg/kg.

Turning to `C=CCNC1CCCC1N(C(=O)CC)c1ccc(Cl)c(Cl)c1` (stereo not given), the ED50 in the experiment filed under Mus musculus [1] came to 0.2 mg/kg; in the experiment filed under Mus musculus [2] it was 3 mg/kg.

Take `CC(=O)N(c1ccc(Cl)c(Cl)c1)C1CCCC1N(C)C` (stereo not given): the results for the ED50 in the experiment listed under Mus musculus [1], in the experiment filed under Mus musculus [2] and in the experiment filed under Mus musculus [3] were 9 mg/kg, 10 mg/kg and 20 mg/kg, respectively.

As for `CCC(=O)N(c1ccc(C(=O)OC)cc1)C1CCCC1N(C)C` (stereo not given), the ED50 in the experiment listed under Mus musculus [1], in the experiment listed under Mus musculus [2] and in the experiment filed under Mus musculus [3] was more than 50 mg/kg throughout.

For `CCCC(=O)N(c1ccccc1)C1CCCC1N(C)C` (stereo not given), the ED50 was determined as 6 mg/kg in the experiment listed under Mus musculus [1], 10 mg/kg in the experiment listed under Mus musculus [2] and 40 mg/kg in the experiment filed under Mus musculus [3].

Take `CC(=O)N(c1ccccc1)C1CCCC1N(C)C` (stereo not given): the ED50 turned out to be 7 mg/kg in the experiment filed under Mus musculus [1], 9 mg/kg in the experiment listed under Mus musculus [2] and 40 mg/kg in the experiment filed under Mus musculus [3].

Regarding `CCC(=O)N(c1ccc(Cl)cc1)C1CCCC1N(C)C` (stereo not given), the figures for the median effective dose (ED50) in the experiment listed under Mus musculus [1], in the experiment listed under Mus musculus [2] and in the experiment listed under Mus musculus [3] were 3 mg/kg, 0.2 mg/kg and more than 50 mg/kg, respectively.

Take `CCC(=O)N(c1ccccc1C)C1CCCC1N(C)C` (stereo not given): the ED50 in the experiment listed under Mus musculus [1] was 7 mg/kg; in the experiment listed under Mus musculus [2], 5 mg/kg; in the experiment filed under Mus musculus [3], more than 50 mg/kg.

For the compound `CCC(=O)N(c1c(F)c(F)c(F)c(F)c1F)C1CCCC1N(C)C` (stereo not given), the ED50 in the experiment filed under Mus musculus [1], in the experiment filed under Mus musculus [2] and in the experiment filed under Mus musculus [3] was more than 50 mg/kg throughout.
